In general, IC50 refers to the concentration needed to halve the response being measured.

For assay [1], the target named is T1, 3-hydroxy-3-methylglutaryl-coenzyme A reductase (Schizosaccharomyces pombe 972h-, UniProt Q10283).
T1 sequence (Q10283 whole entry): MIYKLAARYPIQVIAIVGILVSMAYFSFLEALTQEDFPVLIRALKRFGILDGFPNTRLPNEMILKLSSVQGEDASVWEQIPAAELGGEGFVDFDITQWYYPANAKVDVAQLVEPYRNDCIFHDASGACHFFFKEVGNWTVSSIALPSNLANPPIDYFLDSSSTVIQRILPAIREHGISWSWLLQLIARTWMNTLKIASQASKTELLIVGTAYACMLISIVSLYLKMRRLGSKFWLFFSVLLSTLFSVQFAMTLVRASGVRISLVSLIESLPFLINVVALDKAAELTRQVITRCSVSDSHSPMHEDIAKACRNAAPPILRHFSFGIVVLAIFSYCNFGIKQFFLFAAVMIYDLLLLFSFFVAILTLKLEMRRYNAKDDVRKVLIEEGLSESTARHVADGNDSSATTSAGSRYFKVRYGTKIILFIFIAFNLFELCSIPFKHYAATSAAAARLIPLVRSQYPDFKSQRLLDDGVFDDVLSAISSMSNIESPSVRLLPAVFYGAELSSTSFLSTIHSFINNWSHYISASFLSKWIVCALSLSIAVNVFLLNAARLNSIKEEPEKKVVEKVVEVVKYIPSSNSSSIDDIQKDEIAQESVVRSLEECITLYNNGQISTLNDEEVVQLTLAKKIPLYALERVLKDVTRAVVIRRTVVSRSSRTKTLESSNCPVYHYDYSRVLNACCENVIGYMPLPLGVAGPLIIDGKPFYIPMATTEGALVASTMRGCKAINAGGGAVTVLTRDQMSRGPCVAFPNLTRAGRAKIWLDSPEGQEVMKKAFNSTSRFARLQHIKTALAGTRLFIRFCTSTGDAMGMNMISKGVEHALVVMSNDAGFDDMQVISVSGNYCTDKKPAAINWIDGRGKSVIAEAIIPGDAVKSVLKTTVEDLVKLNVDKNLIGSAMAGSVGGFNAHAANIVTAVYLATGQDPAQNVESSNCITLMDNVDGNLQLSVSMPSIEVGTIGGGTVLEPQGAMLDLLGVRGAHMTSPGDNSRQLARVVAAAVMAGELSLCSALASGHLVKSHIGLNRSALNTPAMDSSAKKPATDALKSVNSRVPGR
Nature of the assay: Inhibition of Schizosaccharomyces pombe HMG-CoA reductase by spectrophotometry. The method in brief:
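Membrane HMGR partially purified from S. pombe 972 h (YPD, 28 °C, 48 h) via centrifugation, Triton X-100 solubilization, 65 °C heat step, ammonium sulfate and calcium phosphate gel. Enzyme activated 37 °C 30 min, pre-incubated with compound (DMSO stocks 1–5 mM) 30 min at 37 °C. Assay: 200 µg enzyme, 0.13 mM HMG-CoA, 50 mM Tris-HCl pH 7.5; started with 0.13 mM NADPH; A340 decrease over 2 min; triplicate; IC50 derived.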

The test system of assay [2] is Mus musculus. Nature of the assay: Hypolipidemic activity in ICR mouse assessed as decrease in Tyloxapol-induced LDL-cholesterol level at 50 mg/kg, ip administered 1 hr before Tyloxapol challenge and 22, 48 hrs after Tyloxapol challenge measured after 22 hrs relative to control. In kind it is functional. Further details: scale not given: the % may be the effect or the level left; call rule not given here. As to conditions: route oral, in the assay text read “po administered” for “ip administered”. In outline:
(§1)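 Male ICR mice (24–27 g), groups of six. Hyperlipidemia induced by ip Tyloxapol (Triton WR 1339) 400 mg/kg in water. Drug given at 5 mL/kg 1 h before and 22 and 48 h after injection; vehicle controls. Blood drawn 22 h post-injection by periorbital bleeding. Serum total cholesterol, HDL-C and triglycerides measured on an automatic analyzer; LDL-C by the Friedewald equation. Values are % of the Tyloxapol group, mean ± SE.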

Assay [3] relates to Mus musculus. Nature of the assay: Hypolipidemic activity in ICR mouse assessed as decrease in Tyloxapol-induced total cholesterol level at 100 mg/kg, ip administered 1 hr before Tyloxapol challenge and 22, 48 hrs after Tyloxapol challenge measured after 22 hrs relative to control. In kind it is functional. Further details: scale not given: the % may be the effect or the level left. The conditions noted are these: route oral, in the assay text read “po administered” for “ip administered”. The method in brief: as §1

Assay [4] concerns Mus musculus. Nature of the assay: Hypolipidemic activity in ICR mouse assessed as decrease in Tyloxapol-induced HDL-cholesterol level at 50 mg/kg, ip administered 1 hr before Tyloxapol challenge and 22, 48 hrs after Tyloxapol challenge measured after 22 hrs relative to control. The format is functional. Further details: scale not given: the % may be the effect or the level left. The conditions noted are these: route oral, in the assay text read “po administered” for “ip administered”. In outline: as §1

In assay [5] the test system is Mus musculus. Put plainly: Hypolipidemic activity in high cholesterol diet fed ICR mouse assessed as reduction of HDL cholesterol level at 100 mg/kg/day, po after 12 hrs of last cholesterol challenge relative to control. Further details: scale not given: the % may be the effect or the level left.
Assay [6] relates to Mus musculus. Put plainly: Hypolipidemic activity in ICR mouse assessed as decrease in Tyloxapol-induced HDL-cholesterol level at 100 mg/kg, ip administered 1 hr before Tyloxapol challenge and 22, 48 hrs after Tyloxapol challenge measured after 22 hrs relative to control. In kind it is functional. Further details: scale not given: the % may be the effect or the level left. The conditions noted are these: route intraperitoneal. In outline:
as §1

Assay [7] relates to Mus musculus. Nature of the assay: Hypolipidemic activity in ICR mouse assessed as decrease in Tyloxapol-induced triglyceride level at 50 mg/kg, ip administered 1 hr before Tyloxapol challenge and 22, 48 hrs after Tyloxapol challenge measured after 22 hrs relative to control. In kind it is functional. Further details: scale not given: the % may be the effect or the level left. As to conditions: route intraperitoneal. In outline: as §1

In assay [8] the test system is Mus musculus. Put plainly: Hypolipidemic activity in high cholesterol diet fed ICR mouse assessed as reduction of HDL cholesterol level at 50 mg/kg/day, po after 12 hrs of last cholesterol challenge relative to control. Further details: scale not given: the % may be the effect or the level left.
The subject of assay [9] is Mus musculus. Nature of the assay: Hypolipidemic activity in high cholesterol diet fed ICR mouse assessed as reduction of total cholesterol level at 100 mg/kg/day, ip after 12 hrs of last cholesterol challenge relative to control. The format is functional. Further details: scale not given: the % may be the effect or the level left. As to conditions: route intraperitoneal. In outline:
(§2)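 Male ICR mice (24–27 g), six per group, were fed a high-cholesterol diet ad libitum for 6 days (1.0% cholesterol, 0.5% sodium cholate, 5% butter, 30% sucrose, 10% casein, 53.5% chow). Basal-diet mice served as controls. Dosing was 5 mL/kg and solutions were made fresh. Mice were fasted 12 h before sacrifice and bled periorbitally. Serum TC, HDL-C and TG were read on an analyzer, with LDL-C by Friedewald.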

The subject of assay [10] is Mus musculus. Put plainly: Hypolipidemic activity in ICR mouse assessed as decrease in Tyloxapol-induced triglyceride level at 100 mg/kg, ip administered 1 hr before Tyloxapol challenge and 22, 48 hrs after Tyloxapol challenge measured after 22 hrs relative to control. In kind it is functional. Further details: scale not given: the % may be the effect or the level left. As to conditions: route intraperitoneal. In outline:
as §1

Assay [11] has as its system Mus musculus. Put plainly: Hypolipidemic activity in high cholesterol diet fed ICR mouse assessed as reduction of LDL cholesterol level at 100 mg/kg/day, po after 12 hrs of last cholesterol challenge relative to control. Further details: scale not given: the % may be the effect or the level left.
The subject of assay [12] is Mus musculus. Put plainly: Hypolipidemic activity in high cholesterol diet fed ICR mouse assessed as reduction of total cholesterol level at 50 mg/kg, ip after 12 hrs of last cholesterol challenge relative to control. Further details: scale not given: the % may be the effect or the level left. As to conditions: route intraperitoneal. In kind it is functional. In outline:
as §2

For assay [13], the system named is Mus musculus. Nature of the assay: Hypolipidemic activity in high cholesterol diet fed ICR mouse assessed as reduction of triglyceride level at 50 mg/kg/day, po after 12 hrs of last cholesterol challenge relative to control. Further details: scale not given: the % may be the effect or the level left.
The test system of assay [14] is Mus musculus. Put plainly: Hypolipidemic activity in ICR mouse assessed as decrease in Tyloxapol-induced total cholesterol level at 50 mg/kg, ip administered 1 hr before Tyloxapol challenge and 22, 48 hrs after Tyloxapol challenge measured after 22 hrs relative to control. In kind it is functional. Further details: scale not given: the % may be the effect or the level left. As to conditions: route oral, in the assay text read “po administered” for “ip administered”. The method in brief: as §1

Assay [15] relates to Mus musculus. Put plainly: Hypolipidemic activity in high cholesterol diet fed ICR mouse assessed as reduction of LDL cholesterol level at 50 mg/kg/day, po after 12 hrs of last cholesterol challenge relative to control. Further details: scale not given: the % may be the effect or the level left.
The test system of assay [16] is Mus musculus. Nature of the assay: Hypolipidemic activity in high cholesterol diet fed ICR mouse assessed as reduction of triglyceride level at 100 mg/kg/day, po after 12 hrs of last cholesterol challenge relative to control. Further details: scale not given: the % may be the effect or the level left.
For assay [17], the system named is Mus musculus. Put plainly: Hypolipidemic activity in ICR mouse assessed as decrease in Tyloxapol-induced LDL-cholesterol level at 100 mg/kg, ip administered 1 hr before Tyloxapol challenge and 22, 48 hrs after Tyloxapol challenge measured after 22 hrs relative to control. As to conditions: route oral, in the assay text read “po administered” for “ip administered”. In kind it is functional. Further details: scale not given: the % may be the effect or the level left. In outline: as §1

As for `CCCCCc1cc(OC)c(OC)cc1OC`, the half-maximal inhibitory concentration (IC50) in assay [1] (read-out: IC50) was determined as 84.6 µM.
`C=CCc1cc(OC)c(OCC(=O)O)cc1[N+](=O)[O-]`: the IC50 in assay [1] (read-out: IC50) is 144 µM.
On the same count and under the same terms, the same measure for `C=CCc1ccc(OCCNC(=O)c2cccc(Cl)c2)c(OC)c1`: 239 µM; for `C/C=C/c1cc(OC)c(OC)cc1N`: 167 µM.
For `CCCc1ccc(OCC(=O)O)c(OC)c1`, the Activity in the assay on Mus musculus [2] is -32.56%; with Mus musculus [3] it was -22.59%; with Mus musculus [4] it was -18.23%; in the assay on Mus musculus [5] it was -19.33%; in the assay on Mus musculus [6] it was -15.32%; with Mus musculus [7] it was -32.46%. Besides, the Activity in the assay with Mus musculus [8] was -15.66%; in the assay with Mus musculus [9], -25.66%; with Mus musculus [10] it was -29.89%; with Mus musculus [11], -44.51%; in the assay with Mus musculus [12], -32.83%; in the assay on Mus musculus [13], -38.38%. The Activity is reported as -21.28% in the assay on Mus musculus [14], -33.54% in the assay with Mus musculus [15], -27.55% with Mus musculus [16] and -39.12% with Mus musculus [17].
`CCCc1cc(OC)c(OCC(=O)OC)cc1[N+](=O)[O-]`: the Activity with Mus musculus [2] is reported as -45.69%; in the assay with Mus musculus [3] it was -60.1%; in the assay with Mus musculus [4], -23.15%; in the assay on Mus musculus [5] it was -11.43%; in the assay with Mus musculus [6], -25.81%; with Mus musculus [7], -11.99%. Further, the Activity is reported as -11.36% in the assay on Mus musculus [8]; -39.51% with Mus musculus [9]; -19.91% with Mus musculus [10]; -16.76% with Mus musculus [11]; -48.64% in the assay on Mus musculus [12]; -41.98% in the assay with Mus musculus [13]. Also, the Activity with Mus musculus [14] was -68.64%; in the assay with Mus musculus [15] it was -21.13%; in the assay with Mus musculus [16], -28.78%; in the assay on Mus musculus [17], -33.33%.
Take `CCOC(=O)COc1cccc(C(C)=O)c1`: the IC50 result in [1] is recorded as “Not Active”.
With `C/C=C/c1cc(OC)c(OC)cc1Cl`, the IC50 in assay [1] (read-out: IC50) is 71.4 µM.
Still for that read-out and setting: the same measure for `CCC(O)c1cc(OC)c(OC)cc1N` (configuration not stated): 153 µM.
The same measure, in the same setting: for `C=CCc1ccc(OCC(=O)O)c(OC)c1` the value was 73.4 µM.
As to `CCC(C)(C)C(=O)O[C@H]1C[C@@H](C)C=C2C=C[C@H](C)[C@H](CC[C@@H]3C[C@@H](O)CC(=O)O3)[C@H]21` [SIMVASTATIN], the IC50 in assay [1] (read-out: IC50) is 95.2 µM.
For the molecule `C/C=C/c1cc(OC)c(OC)cc1OC` [TRANS-ASARONE], in [1] (read-out: IC50), the half-inhibitory concentration (IC50) worked out at 2490 µM.

The values are drawn from ChEMBL document CHEMBL1166015, “Design, synthesis, and docking of highly hypolipidemic agents: Schizosaccharomyces pombe as a new model for evaluating alpha-asarone-based HMG-CoA reductase inhibitors” (Bioorg Med Chem, 2010).
